APJ agonist: agonists of human APJ apelin receptor; CHO-K1 APJ PathHunter beta-arrestin, luminescence; 0% DMSO wells, 100% apelin; activation, % at 20 µM; actives 0.11% (n = 330,000); AID 2520; P35414;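 active = activation more than six SD over the plate average, tested at 20 µM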
Target sequence (P35414 whole entry, looked up): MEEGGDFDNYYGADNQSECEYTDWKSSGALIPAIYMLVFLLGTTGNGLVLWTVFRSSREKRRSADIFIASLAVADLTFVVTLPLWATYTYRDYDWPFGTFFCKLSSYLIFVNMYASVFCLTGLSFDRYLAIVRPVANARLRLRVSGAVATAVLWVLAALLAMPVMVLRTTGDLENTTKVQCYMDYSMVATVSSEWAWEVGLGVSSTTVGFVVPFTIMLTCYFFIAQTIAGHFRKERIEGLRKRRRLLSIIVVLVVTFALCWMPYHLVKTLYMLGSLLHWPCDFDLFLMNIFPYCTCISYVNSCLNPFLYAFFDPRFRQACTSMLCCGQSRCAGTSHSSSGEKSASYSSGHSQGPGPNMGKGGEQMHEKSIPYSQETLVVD
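Material: CHO-K1 APJ beta-arrestin complementation cell line; Input: cell density 1000 per well; Incubation: compound stimulation 90 min at 25 °C, detection 60 min; Signal: luminescence from split beta-galactosidase complementation, Galacton Star/Emerald II substrate; Controls: DMSO-only wells as negative, 10 nM Apelin-13 as positive control.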
Beta2AR agonist: human beta-2 adrenergic receptor agonism by FAP; P07550; Am2.2-beta2AR cells, FAP receptor internalization, flow cytometry; response, % (no concentration beside the values); actives 0.43% (n = 340,000);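 active = response above a set limit, near 3 SD of response in nonfluorescent compounds, cut at about 42% in these data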
CCR6 antag: antagonists of human CCR6 receptor. inhibition, % at 20 µM. AID 493098. P51684. CHO-K1 CCR6 PathHunter beta-arrestin, luminescence, CCL20-stimulated. actives 0.49% (n = 340,000);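 active = compounds whose inhibition of the agonist-driven luminescence signal at 20 µM reaches about 50%, limit read from the data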;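 note: cells stimulated with CCL20 at 14 nM final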
CXCR6 block: inhibitors of human CXCR6 receptor | O00574 | CHO-K1 PathHunter CXCR6 beta-arrestin, luminescence | inhibition, % at 20 µM | actives 0.36% (n = 360,000); in the data active = inhibition above about 34%, passing the limit was not always enough;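 note: antagonist mode with CXCL16 agonist at 10 nM final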
Target sequence (O00574 whole entry, looked up): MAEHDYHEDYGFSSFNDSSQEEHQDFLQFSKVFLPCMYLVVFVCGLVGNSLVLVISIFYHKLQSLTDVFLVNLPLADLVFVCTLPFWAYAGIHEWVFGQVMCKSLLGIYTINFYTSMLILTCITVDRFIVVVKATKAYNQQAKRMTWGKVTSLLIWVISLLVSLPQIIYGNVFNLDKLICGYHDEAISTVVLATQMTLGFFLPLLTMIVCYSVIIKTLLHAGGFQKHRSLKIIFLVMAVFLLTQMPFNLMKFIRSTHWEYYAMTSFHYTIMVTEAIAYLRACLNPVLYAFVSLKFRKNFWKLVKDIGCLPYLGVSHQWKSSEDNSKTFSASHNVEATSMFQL
PfGluPho inh: PfG6PD (Plasmodium falciparum) enzyme inhibition; PfGluPho enzyme, NADPH resazurin-diaphorase fluorescence; inhibition, % at 20 µM; actives 0.78% (n = 350,000); AID 504690;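 active = inhibition reaching at least a set limit at 20 µM in the primary screen, cut at about 59% in these data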
APJ antagonist: antagonists of human APJ apelin receptor; P35414; CHO-K1 APJ beta-arrestin complementation, luminescence; inhibition, % at 20 µM; actives 0.32% (n = 330,000); AID 2521;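 active = inhibition above about 40% at 20 µM, limit read from the data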;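 note: cells challenged with 10 nM apelin-13 agonist together with compound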
Each line names hits and unclear results; the compound was inactive in the other large screens. An excerpt weighted towards active compounds, which were near 1.7% of everything screened.

O=C1/C(=C/c2ccc(O)c(O)c2)SC(=S)N1Nc1ccccc1	CCR6 antag 60.7, CXCR6 block 50.7 (no result: APJ agonist, APJ antagonist)
CNc1ccc(N=Nc2cccc3ncccc23)cc1	CCR6 antag 61, CXCR6 block 41 (no result: APJ agonist, APJ antagonist)
C#CCOCCOCCOCCNc1nc(N2CCN(C(=O)CCCCCCCCCCNC(=O)[C@H](CO)n3cc(CCCSC)nn3)CC2)nc(N2CCN(C(=O)CCCCCCCCCCNC(=O)[C@H](CCCN=C(N)N)n3cc(C[C@@H](C)CC)nn3)CC2)n1	Beta2AR agonist 89.2
Clc1ccc2c(NCc3ccccn3)ccnc2c1	none
COc1ccc(NC(=S)NC(NC(=O)c2cccc3ccccc23)C(Cl)(Cl)Cl)c([N+](=O)[O-])c1 (stereo unspecified)	none
NS(=O)(=O)c1ccc(NC(=O)c2ccc(F)cc2F)c(NC(=O)c2ccc(F)cc2F)c1	CCR6 antag 51
O=C1C(O)CCN1C1CCCCC1 (stereo unspecified)	none (no result: APJ agonist, APJ antagonist)
Cc1ccc(NC(=S)Nc2ccc3nc(-c4ccccn4)c(-c4ccccn4)nc3c2)cc1C	PfGluPho inh 96.7 (no result: APJ agonist, APJ antagonist)
CC(=O)NCc1cc(-c2nn(C)c(=O)c3ccccc23)ccc1C	none
CCc1ccc(N2CSC3=C(C#N)C(c4cccs4)CC(=O)N3C2)cc1 (stereo unspecified)	PfGluPho inh 62.4
Cc1c(C(=O)O)sc2nc(-c3cccs3)cc(C(F)(F)F)c12	none
Cc1ccc([N+](=O)[O-])cc1NC(=S)NC(=O)C(C)(C)C	none
Nc1c(C(=O)NC2CC2)sc2nc3c(c(-c4ccco4)c12)CC/C3=C/c1ccco1	CCR6 antag 51.4 (no result: APJ agonist, APJ antagonist)
Clc1cccc(CNc2nc(-c3cccnc3)nc3ccccc23)c1	none
COC(=O)C1=C(C)N(Cc2ccccc2)C(=NCc2cccc(Cl)c2)N[C@H]1c1cccc(F)c1	Beta2AR agonist 48.3
Nc1nc2c(s1)CCc1c-2cnn1-c1ccccc1	PfGluPho inh 98
N#Cc1cc(N2CCCCC2)c([N+](=O)[O-])cc1C#N	none
N#Cc1cccc(N=c2ssnc2Cl)c1	PfGluPho inh 80.0 (no result: CXCR6 block)
O=c1c2c([N+](=O)[O-])cc([N+](=O)[O-])cc2sn1-c1ccc(Br)cc1	CCR6 antag 50.1, PfGluPho inh 121.0
NC(=O)C1CCN(c2nc(-c3cccs3)cs2)CC1	PfGluPho inh 73.2
Cc1nc(SC(C)C(=O)NCC2CCCO2)c2cc(-c3ccccc3)sc2n1 (stereo unspecified)	none
CCOC1=C2[C@H](c3ccc(CC)cc3)N(S(=O)(=O)c3ccc(C)cc3)C[C@H]2n2c(=O)n(-c3ccccc3)c(=O)n2C1	none (no result: APJ agonist, Beta2AR agonist, CCR6 antag, PfGluPho inh, APJ antagonist)
Nc1nn(S(=O)(=O)c2ccccc2)cc1-c1ccc([N+](=O)[O-])cc1	APJ agonist 9.9
O=[N+]([O-])c1ccc(Nc2ccccc2O)c2nonc12	none
Fc1ccc(C2CCNCC2COc2ccc3c(c2)OCO3)cc1 (stereo unspecified)	none
O=[N+]([O-])c1cc([N+](=O)[O-])c(Oc2c(F)ccc(F)c2F)cc1NN1CCCCC1	none
CCC(C)[C@@H](NC(=O)OC(C)(C)C)c1nnc(S(=O)(=O)Cc2cccc(C)c2)o1 (stereo partly specified)	CXCR6 block 53 (no result: APJ agonist, APJ antagonist)
O=C1ON=C(c2cccc([N+](=O)[O-])c2)/C1=C/c1ccc(O)cc1	Beta2AR agonist 53.1
Nc1c(Cl)ncnc1N/N=C/c1ccccn1	CCR6 antag 50.1 (no result: APJ agonist, Beta2AR agonist, CXCR6 block, APJ antagonist)
CCOC(=O)c1sc(NC(=O)CSc2nccn2C)nc1C	none
O=C(N/N=C/c1cc(Br)cc(Br)c1O)c1cccc(N2CCCC2=O)c1	CCR6 antag 54
Clc1ccc(Br)c(-c2nc3ccccc3[nH]2)c1	none (no result: APJ agonist, Beta2AR agonist, CCR6 antag, APJ antagonist)
Cc1cc(N2CCOCC2)ccc1/C=C\[N+](=O)[O-]	Beta2AR agonist 42, CCR6 antag 56
CN(C)S(=O)(=O)N1CCC(n2nccc2NC(=O)CCCc2ccccc2)CC1	none
O=c1[nH][nH]c2c1C(C1CCCCC1)OC(C1CCCCC1)C2 (stereo unspecified)	none (no result: APJ agonist, Beta2AR agonist, CCR6 antag, PfGluPho inh, APJ antagonist)
COc1ccccc1CCC(=O)NNC(=O)c1ccc(Br)cc1	none
COc1ccc(C(=O)CC(=O)C(=O)Nc2ccc(Cl)cc2)cc1	CCR6 antag 53.4 (no result: APJ agonist, APJ antagonist)
Cc1ccc(C)c(NC(=O)C2CC(O)CN2C(=O)Oc2ccccc2)c1 (stereo unspecified)	none
C=CCn1c(O)c(C2=c3ccccc3=NC2=O)c2ccccc21	CCR6 antag 90.7, CXCR6 block 71.6
COc1ccc(CC(=O)Nc2ccc(S(=O)(=O)N(C)C3CCN(C)CC3)cc2)cc1	none
CCOc1ccc2c(c1)C(C)=CC(C)(C)N2C(=O)Nc1ccccc1	PfGluPho inh 77.6
CCCCCCN(C(=O)CCCCCN1C(=O)NC(c2cccc([N+](=O)[O-])c2)C(C(=O)OCc2ccccc2)=C1C)C(C(=O)NCCCC)c1ccc(OCC(=O)OC)c(C(=O)OC)c1 (stereo unspecified)	none (no result: Beta2AR agonist, CCR6 antag, CXCR6 block, PfGluPho inh)
CCOc1ccc(S(=O)(=O)NCc2ccccc2)cc1C(N)=O	none
Cc1ccccc1NC(=O)Cn1c(=O)sc2ccccc21	none
CCS(=O)(=O)c1ccc(OC)c(N=Nc2ccc(O)c3ncccc23)c1	none
Cc1cccc(OCC(=O)Nc2ccc3c(c2)OCO3)c1C	none
O=C(NC(=S)Nc1ccccc1)c1cc(-c2ccccc2)nc2ccccc12	CCR6 antag 55.2
CS(=O)(=O)c1ccc(S(=O)CC(=O)Oc2ccc(Cl)cc2)c([N+](=O)[O-])c1 (stereo unspecified)	CCR6 antag 61.5 (no result: Beta2AR agonist, CXCR6 block)
O=C(Cn1ncc(Cl)c(Cl)c1=O)N1CCc2ccccc21	Beta2AR agonist 54.1 (no result: APJ agonist, APJ antagonist)
O=C(CNS(=O)(=O)c1ccc(Br)cc1)NCc1ccncc1	none
CCOc1ccc(OCCN2C(=O)c3ccccc3C2=O)cc1	none
CCOC(=O)C1NN=C(C(=O)c2ccccc2)C1c1ccc(Cl)cc1 (stereo unspecified)	APJ antagonist 46.7
Cc1ccc(-n2c(Cl)c(Cl)nc(Cl)c2=O)cc1	Beta2AR agonist 50.3, CCR6 antag 82.1, CXCR6 block 60.7 (no result: APJ agonist, APJ antagonist)
COCCNC(=O)/C(C#N)=C/c1ccc(N2CCOCC2)o1	CXCR6 block 52.1
CC(=O)Nc1ccc(NCCc2cccs2)cc1	none (no result: APJ agonist, Beta2AR agonist, CCR6 antag, PfGluPho inh, APJ antagonist)
COc1ccccc1C(=O)NNC1=C(C(=O)C(F)(F)F)CCC1	CCR6 antag 59, CXCR6 block 44
C(=C\c1sc(Nc2ccccc2)n[n+]1-c1ccccc1)/c1ccccc1	CCR6 antag 66.2 (no result: APJ agonist, APJ antagonist)
Cc1cc(C(=O)COC(=O)c2cc(O)c3ccccc3c2O)c(C)n1CC1CCCO1 (stereo unspecified)	PfGluPho inh 78.4 (no result: APJ agonist, APJ antagonist)
CCOC(=O)c1nnn(-c2nonc2N)c1CN1CCCCCC1	CCR6 antag 104.2
Cc1cc(C)c(S(=O)(=O)ON2C(=O)c3ccccc3C2=O)cc1C	CCR6 antag 67
Cc1ccc(S(=O)(=O)/N=C2\C=C(Nc3ccc(O)cc3)C(=O)c3ccccc32)cc1	Beta2AR agonist 74.3, CCR6 antag 63.0, PfGluPho inh 111.5

High-throughput results as filed in PubChem.
